Where “and” joins values, the source holds several entries; their conditions need not be identical. Equal entries are not always repeated.
Columns and labels:
Format in all cases: toxicity, cell-based
Fibroblast [1] = experiment: Multiplex assay against human fibroblast; settings: 1 µM, compound concentration 1 uM
Procedure, shortened: (§1)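 Tubulin, mitochondrial-mass and membrane-permeability phenotypes are per cents of healthy-nucleus cells. Cells were gated by CellPathfinder machine learning into Hoechst high-intensity objects or normal cells, normal cells into healthy, pyknosed or fragmented nuclei, and pyknosed cells into mitotic or apoptotic. Before that, live cells stained at seeding with Hoechst33342, BioTracker Green Microtubule Cytoskeleton Dye, MitoTracker Red and Annexin V Alexa Fluor 680 were imaged on a CQ1 microscope at 37°C and 5% CO2 after compound addition.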

HEK-293T [2] = experiment: Multiplex assay against HEK293T; settings: human, 1 µM, compound concentration 1 uM; procedure, shortened: as §1
U2OS [3] = experiment: Multiplex assay against U2OS; settings: human, 1 µM, compound concentration 1 uM; procedure, shortened: as §1
HEK-293T [4] = experiment: Incucyte cell viability with HEK293T; settings: human, 10 µM, compound concentration 10 uM; note: filed as whole numbers so only -1 and 0 and 1 occur
Fibroblast [5] = experiment: Incucyte cell viability with human fibroblast; settings: 10 µM, compound concentration 10 uM; note: filed as whole numbers so only -1 and 0 and 1 occur
U2OS [6] = experiment: Incucyte cell viability with U2OS; settings: human, 10 µM, compound concentration 10 uM; note: filed as whole numbers so only -1 and 0 and 1 occur
[7] = 0 h, replicate number 2, timepoint 0 hours
[8] = 6 h, replicate number 1, timepoint 6 hours
[9] = 12 h, replicate number 1, timepoint 12 hours
[10] = 18 h, replicate number 1, timepoint 18 hours
[11] = 24 h, replicate number 1, timepoint 24 hours

C[C@]1(O)C[C@@H](c2nc(-c3ccc4ccc(-c5ccccc5)nc4c3)c3c(N)nccn32)C1 [LINSITINIB]
Population Apoptotic (%) (Fibroblast [1]; 12 h, replicate 1): 56% and 93%
Population Fragmented Nuclei (%) (Fibroblast [1]; 12 h, replicate 1): 43% and 32%
Population Healthy Nuclei (%) (Fibroblast [1]; 12 h, replicate 1): 44% and 50%
Population Hoechst High Intensity Objects (%) (Fibroblast [1]; 12 h, replicate 1): 18% and 12%
Population Membrane Permeable-Phenotype (%) (Fibroblast [1]; 12 h, replicate 1): 13% and 8%
Population Mitochondria Different-Phenotype (%) (Fibroblast [1]; 12 h, replicate 1): 1%
Population Normal (%) (Fibroblast [1]; 12 h, replicate 1): 81% and 87%
Population Pyknosed Nuclei (%) (Fibroblast [1]; 12 h, replicate 1): 11% and 17%
Total Cell Count (Fibroblast [1]; 12 h, replicate 1): 345 and 206
Population Apoptotic (%) (Fibroblast [1]; 12 h, replicate 2): 40% and 66%
Population Fragmented Nuclei (%) (Fibroblast [1]; 12 h, replicate 2): 56% and 76%
Population Healthy Nuclei (%) (Fibroblast [1]; 12 h, replicate 2): 31% and 18%
Population Hoechst High Intensity Objects (%) (Fibroblast [1]; 12 h, replicate 2): 45% and 43%
Population Membrane Permeable-Phenotype (%) (Fibroblast [1]; 12 h, replicate 2): 0% and 9%
Population Mitotic Cells (%) (Fibroblast [1]; 12 h, replicate 2): 60% and 33%
Population Normal (%) (Fibroblast [1]; 12 h, replicate 2): 54% and 56%
Population Pyknosed Nuclei (%) (Fibroblast [1]; 12 h, replicate 2): 12% and 5%
Total Cell Count (Fibroblast [1]; 12 h, replicate 2): 75 and 105
Population Apoptotic (%) (Fibroblast [1]; 24 h, replicate 1): 52% and 80%
Population Fragmented Nuclei (%) (Fibroblast [1]; 24 h, replicate 1): 47% and 33%
Population Healthy Nuclei (%) (Fibroblast [1]; 24 h, replicate 1): 44% and 51%
Population Hoechst High Intensity Objects (%) (Fibroblast [1]; 24 h, replicate 1): 22% and 12%
Population Membrane Permeable-Phenotype (%) (Fibroblast [1]; 24 h, replicate 1): 9%
Population Mitochondria Different-Phenotype (%) (Fibroblast [1]; 24 h, replicate 1): 2% and 4%
Population Mitotic Cells (%) (Fibroblast [1]; 24 h, replicate 1): 47% and 20%
Population Normal (%) (Fibroblast [1]; 24 h, replicate 1): 77% and 87%
Population Pyknosed Nuclei (%) (Fibroblast [1]; 24 h, replicate 1): 8% and 14%
Total Cell Count (Fibroblast [1]; 24 h, replicate 1): 364 and 202
Population Apoptotic (%) (Fibroblast [1]; 24 h, replicate 2): 50%
Population Fragmented Nuclei (%) (Fibroblast [1]; 24 h, replicate 2): 58% and 75%
Population Healthy Nuclei (%) (Fibroblast [1]; 24 h, replicate 2): 37% and 21%
Population Hoechst High Intensity Objects (%) (Fibroblast [1]; 24 h, replicate 2): 33% and 52%
Population Membrane Permeable-Phenotype (%) (Fibroblast [1]; 24 h, replicate 2): 21% and 18%
Population Mitotic Cells (%) (Fibroblast [1]; 24 h, replicate 2): 50%
Population Normal (%) (Fibroblast [1]; 24 h, replicate 2): 66% and 47%
Population Pyknosed Nuclei (%) (Fibroblast [1]; 24 h, replicate 2): 3%
Total Cell Count (Fibroblast [1]; 24 h, replicate 2): 77 and 109
Population Apoptotic (%) (HEK-293T [2]; 12 h, replicate 1): 31% and 29%
Population Fragmented Nuclei (%) (HEK-293T [2]; 12 h, replicate 1): 19% and 26%
Population Healthy Nuclei (%) (HEK-293T [2]; 12 h, replicate 1): 45% and 44%
Population Hoechst High Intensity Objects (%) (HEK-293T [2]; 12 h, replicate 1): 33% and 19%
Population Membrane Permeable-Phenotype (%) (HEK-293T [2]; 12 h, replicate 1): 11% and 4%
Population Mitochondria Different-Phenotype (%) (HEK-293T [2]; 12 h, replicate 1): 17% and 6%
Population Mitotic Cells (%) (HEK-293T [2]; 12 h, replicate 1): 68% and 70%
Population Normal (%) (HEK-293T [2]; 12 h, replicate 1): 66% and 80%
Population Pyknosed Nuclei (%) (HEK-293T [2]; 12 h, replicate 1): 35% and 28%
Total Cell Count (HEK-293T [2]; 12 h, replicate 1): 588 and 493
Population Apoptotic (%) (HEK-293T [2]; 12 h, replicate 2): 18% and 11%
Population Fragmented Nuclei (%) (HEK-293T [2]; 12 h, replicate 2): 4% and 8%
Population Healthy Nuclei (%) (HEK-293T [2]; 12 h, replicate 2): 83% and 86%
Population Hoechst High Intensity Objects (%) (HEK-293T [2]; 12 h, replicate 2): 14% and 5%
Population Membrane Permeable-Phenotype (%) (HEK-293T [2]; 12 h, replicate 2): 5% and 1%
Population Mitotic Cells (%) (HEK-293T [2]; 12 h, replicate 2): 81% and 88%
Population Normal (%) (HEK-293T [2]; 12 h, replicate 2): 85% and 94%
Population Pyknosed Nuclei (%) (HEK-293T [2]; 12 h, replicate 2): 11% and 4%
Total Cell Count (HEK-293T [2]; 12 h, replicate 2): 891 and 1486
Population Apoptotic (%) (HEK-293T [2]; 24 h, replicate 1): 31% and 26%
Population Fragmented Nuclei (%) (HEK-293T [2]; 24 h, replicate 1): 22% and 26%
Population Healthy Nuclei (%) (HEK-293T [2]; 24 h, replicate 1): 53% and 56%
Population Hoechst High Intensity Objects (%) (HEK-293T [2]; 24 h, replicate 1): 27% and 13%
Population Membrane Permeable-Phenotype (%) (HEK-293T [2]; 24 h, replicate 1): 7% and 5%
Population Mitochondria Different-Phenotype (%) (HEK-293T [2]; 24 h, replicate 1): 29% and 10%
Population Mitotic Cells (%) (HEK-293T [2]; 24 h, replicate 1): 68% and 73%
Population Normal (%) (HEK-293T [2]; 24 h, replicate 1): 72% and 86%
Population Pyknosed Nuclei (%) (HEK-293T [2]; 24 h, replicate 1): 23% and 16%
Total Cell Count (HEK-293T [2]; 24 h, replicate 1): 525 and 479
Population Fragmented Nuclei (%) (HEK-293T [2]; 24 h, replicate 2): 10%
Population Healthy Nuclei (%) (HEK-293T [2]; 24 h, replicate 2): 82% and 71%
Population Hoechst High Intensity Objects (%) (HEK-293T [2]; 24 h, replicate 2): 18% and 6%
Population Membrane Permeable-Phenotype (%) (HEK-293T [2]; 24 h, replicate 2): 8% and 4%
Population Mitotic Cells (%) (HEK-293T [2]; 24 h, replicate 2): 80% and 93%
Population Normal (%) (HEK-293T [2]; 24 h, replicate 2): 81% and 93%
Population Pyknosed Nuclei (%) (HEK-293T [2]; 24 h, replicate 2): 6% and 2%
Total Cell Count (HEK-293T [2]; 24 h, replicate 2): 1000 and 2217
Population Apoptotic (%) (U2OS [3]; 12 h, replicate 1): 57% and 35%
Population Fragmented Nuclei (%) (U2OS [3]; 12 h, replicate 1): 10% and 3%
Population Healthy Nuclei (%) (U2OS [3]; 12 h, replicate 1): 79% and 85%
Population Hoechst High Intensity Objects (%) (U2OS [3]; 12 h, replicate 1): 2% and 4%
Population Mitochondria Different-Phenotype (%) (U2OS [3]; 12 h, replicate 1): 17% and 28%
Population Mitotic Cells (%) (U2OS [3]; 12 h, replicate 1): 42% and 64%
Population Normal (%) (U2OS [3]; 12 h, replicate 1): 97% and 95%
Population Pyknosed Nuclei (%) (U2OS [3]; 12 h, replicate 1): 9% and 11%
Population Tubulin-Different-Phenotype (%) (U2OS [3]; 12 h, replicate 1): 50%
Total Cell Count (U2OS [3]; 12 h, replicate 1): 132 and 196
Population Apoptotic (%) (U2OS [3]; 12 h, replicate 2): 50% and 33%
Population Fragmented Nuclei (%) (U2OS [3]; 12 h, replicate 2): 13% and 5%
Population Healthy Nuclei (%) (U2OS [3]; 12 h, replicate 2): 81% and 89%
Population Hoechst High Intensity Objects (%) (U2OS [3]; 12 h, replicate 2): 8% and 19%
Population Membrane Permeable-Phenotype (%) (U2OS [3]; 12 h, replicate 2): 39% and 16%
Population Mitochondria Different-Phenotype (%) (U2OS [3]; 12 h, replicate 2): 16% and 25%
Population Mitotic Cells (%) (U2OS [3]; 12 h, replicate 2): 50% and 66%
Population Normal (%) (U2OS [3]; 12 h, replicate 2): 91% and 80%
Population Pyknosed Nuclei (%) (U2OS [3]; 12 h, replicate 2): 5% and 4%
Population Tubulin-Different-Phenotype (%) (U2OS [3]; 12 h, replicate 2): 45% and 28%
Total Cell Count (U2OS [3]; 12 h, replicate 2): 83 and 65
Population Apoptotic (%) (U2OS [3]; 24 h, replicate 1): 48% and 53%
Population Fragmented Nuclei (%) (U2OS [3]; 24 h, replicate 1): 4%
Population Healthy Nuclei (%) (U2OS [3]; 24 h, replicate 1): 76% and 87%
Population Membrane Permeable-Phenotype (%) (U2OS [3]; 24 h, replicate 1): 23% and 8%
Population Mitochondria Different-Phenotype (%) (U2OS [3]; 24 h, replicate 1): 20% and 22%
Population Mitotic Cells (%) (U2OS [3]; 24 h, replicate 1): 51% and 46%
Population Normal (%) (U2OS [3]; 24 h, replicate 1): 94% and 98%
Population Pyknosed Nuclei (%) (U2OS [3]; 24 h, replicate 1): 11% and 8%
Population Tubulin-Different-Phenotype (%) (U2OS [3]; 24 h, replicate 1): 41% and 33%
Total Cell Count (U2OS [3]; 24 h, replicate 1): 180 and 194
Population Fragmented Nuclei (%) (U2OS [3]; 24 h, replicate 2): 12% and 8%
Population Healthy Nuclei (%) (U2OS [3]; 24 h, replicate 2): 79% and 84%
Population Membrane Permeable-Phenotype (%) (U2OS [3]; 24 h, replicate 2): 27% and 13%
Population Mitochondria Different-Phenotype (%) (U2OS [3]; 24 h, replicate 2): 19% and 28%
Population Mitotic Cells (%) (U2OS [3]; 24 h, replicate 2): 60% and 100%
Population Normal (%) (U2OS [3]; 24 h, replicate 2): 95% and 86%
Population Pyknosed Nuclei (%) (U2OS [3]; 24 h, replicate 2): 7%
Population Tubulin-Different-Phenotype (%) (U2OS [3]; 24 h, replicate 2): 28% and 38%
Total Cell Count (U2OS [3]; 24 h, replicate 2): 114 and 78
Growth Rate (HEK-293T [4]; [7]): 1
Growth Rate (HEK-293T [4]; [8]): 0
Growth Rate (HEK-293T [4]; [9]): 0
Growth Rate (HEK-293T [4]; [10]): 0
Growth Rate (HEK-293T [4]; [11]): 0
Growth Rate (Fibroblast [5]; [7]): 0
Growth Rate (Fibroblast [5]; [8]): 1
Growth Rate (Fibroblast [5]; [9]): 1
Growth Rate (Fibroblast [5]; 18 h, replicate number 2, timepoint 18 hours): 1
Growth Rate (Fibroblast [5]; [11]): 1
Growth Rate (U2OS [6]; 0 h, replicate number 1, timepoint 0 hours): 1
Growth Rate (U2OS [6]; [8]): 0
Growth Rate (U2OS [6]; [9]): 0
Growth Rate (U2OS [6]; [10]): 0
Growth Rate (U2OS [6]; [11]): 0
